Values after ≈ are worked out from the molar mass of the structure shown. Numbered stars: 1 amine (or outer) side, 2 acyl side, 3 side chain; on linkers, the order of the positions; unused ones are H or OH. Bridge positions count the residues as written; N and C are the ends. Square brackets hold non-standard residues; d marks the D form. Peptide text beside a SMILES is read from it. * marks the point of attachment. pTerphenylCO(4''-OnC5H11) = CCCCCOc1ccc(-c2ccc(-c3ccc(C(=O)*)cc3)cc2)cc1; Orn(4R-OH,5R-OH) = O=C([C@H](C[C@@H](O)[C@@H](O)N[*:3])N[*:1])[*:2]; Benzoyl(4-(biphenyl-4-yl)) = O=C(c1ccc(-c2ccc(-c3ccccc3)cc2)cc1)*; X16 = O=C(c1ccc(OCCOCCC23C[C@H]4C[C@@H](C2)C[C@@H](C3)C4)cc1)*; hTyr(3S-OH,4S-OH) = N[C@H](C(=O)O)[C@H](O)[C@@H](O)c1ccc(O)cc1; X20 = CCCCCOc1ccc(C#Cc2ccc(-c3ccc(C(=O)*)cc3)cc2)cc1; Pro(3S-OH,4S-Me) = C[C@H]1CN[C@H](C(=O)O)[C@H]1O; X13 = O=C(CCCCCCCCCCOc1ccc(-c2ccccc2)cc1)*; X10 = CCCCc1ccc(COc2ccc(C(=O)*)cc2)cc1; X12 = CCCCCCCCCCOCCOc1ccc(C(=O)*)cc1; X15 = CCCCCCOc1ccc2cc(C(=O)*)ccc2c1; Hyp = O=C(O)[C@@H]1C[C@@H](O)CN1
Legend:
Candida albicans [1] = assay: Antifungal activity against Candida albicans; type: functional
How it was run: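 Broth microdilution, C. albicans A26 (ATCC 62342) grown on Sabouraud dextrose agar at 35 °C; inoculum 1 × 10^5 conidia/mL in antibiotic 3 broth. Compounds dissolved at 1.0 mg/mL in methanol, 2-fold serial dilutions from 80 µg/mL, duplicate. Read after 48 h at 35 °C. MIC = lowest concentration completely inhibiting visible growth.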

[2] = target: Beta-1,3-glucan synthase (Candida albicans) (UniProt O13428); assay: In vitro inhibition of glucan synthase obtained from Candida albicans at a concentration of 10 ug/mL.
How it was run: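 Purified, solubilized β-(1,3)-D-glucan synthase prepared from C. albicans. Percent inhibition measured at 10 µg/mL compound, single determination.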

Candida albicans [3] = assay: In vivo antifungal activity administered intraperitoneally against Candida albicans infections in mice.; type: functional; details: ip
How it was run: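 Male ICR mice (18-20 g), X-irradiated with 400 r 24 h before iv tail-vein infection with 2 × 10^6 C. albicans A26 cells in saline. Compounds suspended in β-cyclodextrin, given parenterally at 0, 4, 24 and 48 h post-infection. 10 mice per dose, top dose 10 mg/kg with 2-fold dilutions down to 0.039 mg/kg. 7-day survival; ED50 by Reed-Muench.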

Candida albicans [4] = assay: In vivo antifungal activity administered orally against Candida albicans infections in mice.; type: functional; details: po
How it was run: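 X-irradiated (400 r, 24 h prior) male ICR mice infected iv with 2 × 10^6 C. albicans A26 cells. Oral gavage in cremophor (5%)/linoleic acid (8%)/water vehicle, b.i.d. × 4 starting immediately post-infection. 10 mice per dose level. Study ends at day 7; ED50 = dose giving 50% survival, by Reed-Muench.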

Beta-1,3-glucan synthase (Candida albicans), sequence (O13428 as listed by the source): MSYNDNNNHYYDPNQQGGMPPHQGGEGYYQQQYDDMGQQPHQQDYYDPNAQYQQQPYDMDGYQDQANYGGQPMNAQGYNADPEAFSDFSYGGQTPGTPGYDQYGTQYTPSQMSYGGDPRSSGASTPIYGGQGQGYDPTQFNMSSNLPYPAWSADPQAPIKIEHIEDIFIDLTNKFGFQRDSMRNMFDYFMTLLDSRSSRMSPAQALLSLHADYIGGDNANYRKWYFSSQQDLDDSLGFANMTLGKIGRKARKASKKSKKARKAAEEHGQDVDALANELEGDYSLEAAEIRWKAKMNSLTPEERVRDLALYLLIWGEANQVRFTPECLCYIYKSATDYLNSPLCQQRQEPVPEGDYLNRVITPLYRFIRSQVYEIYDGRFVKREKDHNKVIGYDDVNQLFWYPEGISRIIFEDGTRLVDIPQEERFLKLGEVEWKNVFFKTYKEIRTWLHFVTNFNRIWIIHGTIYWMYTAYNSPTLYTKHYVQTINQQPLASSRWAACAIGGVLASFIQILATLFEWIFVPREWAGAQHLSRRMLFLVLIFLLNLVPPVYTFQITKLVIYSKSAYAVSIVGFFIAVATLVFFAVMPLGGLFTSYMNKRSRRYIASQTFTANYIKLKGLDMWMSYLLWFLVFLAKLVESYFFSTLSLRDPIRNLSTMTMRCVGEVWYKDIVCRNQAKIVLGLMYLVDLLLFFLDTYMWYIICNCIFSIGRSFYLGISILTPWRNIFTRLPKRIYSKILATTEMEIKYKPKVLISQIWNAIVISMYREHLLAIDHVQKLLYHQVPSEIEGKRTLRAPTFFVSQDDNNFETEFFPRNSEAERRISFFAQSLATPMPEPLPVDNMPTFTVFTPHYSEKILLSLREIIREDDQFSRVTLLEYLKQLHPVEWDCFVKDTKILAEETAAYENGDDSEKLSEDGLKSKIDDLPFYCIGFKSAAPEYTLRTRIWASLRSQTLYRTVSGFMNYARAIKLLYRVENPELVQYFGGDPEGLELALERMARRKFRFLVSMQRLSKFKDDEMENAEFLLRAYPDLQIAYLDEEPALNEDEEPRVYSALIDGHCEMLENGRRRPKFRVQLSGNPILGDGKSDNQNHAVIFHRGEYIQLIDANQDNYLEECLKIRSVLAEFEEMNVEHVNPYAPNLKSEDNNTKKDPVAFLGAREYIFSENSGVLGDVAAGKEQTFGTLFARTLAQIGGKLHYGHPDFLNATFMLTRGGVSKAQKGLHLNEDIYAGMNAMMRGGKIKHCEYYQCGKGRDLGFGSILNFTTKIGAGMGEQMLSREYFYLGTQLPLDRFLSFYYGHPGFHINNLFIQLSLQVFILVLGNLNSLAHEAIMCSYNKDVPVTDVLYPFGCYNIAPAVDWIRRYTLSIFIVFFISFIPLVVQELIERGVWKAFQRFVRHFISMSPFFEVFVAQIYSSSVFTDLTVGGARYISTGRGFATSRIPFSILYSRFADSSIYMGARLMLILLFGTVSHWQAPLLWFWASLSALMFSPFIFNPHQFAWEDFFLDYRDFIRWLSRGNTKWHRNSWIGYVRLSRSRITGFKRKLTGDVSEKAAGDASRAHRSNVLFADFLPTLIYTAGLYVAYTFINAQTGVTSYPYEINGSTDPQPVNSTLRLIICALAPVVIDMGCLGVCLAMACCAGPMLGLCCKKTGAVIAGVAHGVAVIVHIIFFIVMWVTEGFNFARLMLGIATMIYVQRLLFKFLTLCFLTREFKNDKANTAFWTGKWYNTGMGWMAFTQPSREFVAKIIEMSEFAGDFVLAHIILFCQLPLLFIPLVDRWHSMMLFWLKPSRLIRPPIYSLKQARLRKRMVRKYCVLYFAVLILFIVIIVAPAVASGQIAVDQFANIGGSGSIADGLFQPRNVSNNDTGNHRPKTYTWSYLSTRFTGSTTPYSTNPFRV

Row | SMILES | MIC (Candida albicans [1]) [µg/mL] | inhibition [2] [%] | ED50 (Candida albicans [3]) [mg/kg] | ED50 (Candida albicans [4]) [mg/kg]
1 | C[C@@H](O)[C@@H]1NC(=O)[C@H]([C@H](O)[C@@H](O)c2ccc(O)cc2)NC(=O)[C@@H]2C[C@@H](O)CN2C(=O)[C@H]([C@@H](C)O)NC(=O)[C@@H](NC(=O)c2ccc(-c3ccc(-c4ccccc4)cc3)cc2)C[C@@H](O)[C@@H](O)NC(=O)[C@@H]2[C@@H](O)[C@@H](C)CN2C1=O ({Benzoyl(4-(biphenyl-4-yl))}-[Orn(4R-OH,5R-OH)]T[Hyp][hTyr(3S-OH,4S-OH)]T[Pro(3S-OH,4S-Me)]; lactam 1-C) | 0.078 (≈ 0.074 µM) | 78.8 | 1.3 | > 50
2 | CCCCCOc1ccc(-c2ccc(-c3ccc(C(=O)N[C@H]4C[C@@H](O)[C@@H](O)NC(=O)[C@@H]5[C@@H](O)[C@@H](C)CN5C(=O)[C@H]([C@@H](C)O)NC(=O)[C@H]([C@H](O)[C@@H](O)c5ccc(O)cc5)NC(=O)[C@@H]5C[C@@H](O)CN5C(=O)[C@H]([C@@H](C)O)NC4=O)cc3)cc2)cc1 [ANIDULAFUNGIN] ({pTerphenylCO(4''-OnC5H11)}-[Orn(4R-OH,5R-OH)]T[Hyp][hTyr(3S-OH,4S-OH)]T[Pro(3S-OH,4S-Me)]; lactam 1-C) | 0.005 (≈ 0.00438 µM) | 75 | 0.3 | 7.8
3 | CCCCCOc1ccc(C#Cc2ccc(-c3ccc(C(=O)N[C@H]4C[C@@H](O)[C@@H](O)NC(=O)[C@@H]5[C@@H](O)[C@@H](C)CN5C(=O)[C@H]([C@@H](C)O)NC(=O)[C@H]([C@H](O)[C@@H](O)c5ccc(O)cc5)NC(=O)[C@@H]5C[C@@H](O)CN5C(=O)[C@H]([C@@H](C)O)NC4=O)cc3)cc2)cc1 (X20-[Orn(4R-OH,5R-OH)]T[Hyp][hTyr(3S-OH,4S-OH)]T[Pro(3S-OH,4S-Me)]; lactam 1-C) | < 0.01 | 82.3 | – | 8.8
4 | C[C@@H](O)[C@@H]1NC(=O)[C@H]([C@H](O)[C@@H](O)c2ccc(O)cc2)NC(=O)[C@@H]2C[C@@H](O)CN2C(=O)[C@H]([C@@H](C)O)NC(=O)[C@@H](NC(=O)c2ccc(OCCOCCC34C[C@H]5C[C@@H](C3)C[C@@H](C4)C5)cc2)C[C@@H](O)[C@@H](O)NC(=O)[C@@H]2[C@@H](O)[C@@H](C)CN2C1=O (X16-[Orn(4R-OH,5R-OH)]T[Hyp][hTyr(3S-OH,4S-OH)]T[Pro(3S-OH,4S-Me)]; lactam 1-C) | 0.039 (≈ 0.0347 µM) | 72.3 | – | > 50
5 | CCCCCCOc1ccc2cc(C(=O)N[C@H]3C[C@@H](O)[C@@H](O)NC(=O)[C@@H]4[C@@H](O)[C@@H](C)CN4C(=O)[C@H]([C@@H](C)O)NC(=O)[C@H]([C@H](O)[C@@H](O)c4ccc(O)cc4)NC(=O)[C@@H]4C[C@@H](O)CN4C(=O)[C@H]([C@@H](C)O)NC3=O)ccc2c1 (X15-[Orn(4R-OH,5R-OH)]T[Hyp][hTyr(3S-OH,4S-OH)]T[Pro(3S-OH,4S-Me)]; lactam 1-C) | 0.039 (≈ 0.0371 µM) | 77.7 | 2.8 | –
6 | C[C@@H](O)[C@@H]1NC(=O)[C@H]([C@H](O)[C@@H](O)c2ccc(O)cc2)NC(=O)[C@@H]2C[C@@H](O)CN2C(=O)[C@H]([C@@H](C)O)NC(=O)[C@@H](NC(=O)CCCCCCCCCCOc2ccc(-c3ccccc3)cc2)C[C@@H](O)[C@@H](O)NC(=O)[C@@H]2[C@@H](O)[C@@H](C)CN2C1=O (X13-[Orn(4R-OH,5R-OH)]T[Hyp][hTyr(3S-OH,4S-OH)]T[Pro(3S-OH,4S-Me)]; lactam 1-C) | 0.02 (≈ 0.0176 µM) | 80.2 | 7.4 | –
7 | CCCCCCCCCCOCCOc1ccc(C(=O)N[C@H]2C[C@@H](O)[C@@H](O)NC(=O)[C@@H]3[C@@H](O)[C@@H](C)CN3C(=O)[C@H]([C@@H](C)O)NC(=O)[C@H]([C@H](O)[C@@H](O)c3ccc(O)cc3)NC(=O)[C@@H]3C[C@@H](O)CN3C(=O)[C@H]([C@@H](C)O)NC2=O)cc1 (X12-[Orn(4R-OH,5R-OH)]T[Hyp][hTyr(3S-OH,4S-OH)]T[Pro(3S-OH,4S-Me)]; lactam 1-C) | 0.625 (≈ 0.567 µM) | 71.4 | 9.5 | –
8 | CCCCc1ccc(COc2ccc(C(=O)N[C@H]3C[C@@H](O)[C@@H](O)NC(=O)[C@@H]4[C@@H](O)[C@@H](C)CN4C(=O)[C@H]([C@@H](C)O)NC(=O)[C@H]([C@H](O)[C@@H](O)c4ccc(O)cc4)NC(=O)[C@@H]4C[C@@H](O)CN4C(=O)[C@H]([C@@H](C)O)NC3=O)cc2)cc1 (X10-[Orn(4R-OH,5R-OH)]T[Hyp][hTyr(3S-OH,4S-OH)]T[Pro(3S-OH,4S-Me)]; lactam 1-C) | 0.156 (≈ 0.147 µM) | 68.9 | 6.7 | –
